Measured values from ChEMBL document CHEMBL4052652, “Development of WNK signaling inhibitors as a new class of antihypertensive drugs” (Bioorg Med Chem, 2017).
Calls of active or inactive are those of the source. No cut-off for these calls is given here.

How the values were obtained:
[1] = target: STE20/SPS1-related proline-alanine-rich protein kinase (Rattus norvegicus, UniProt O88506); experiment: Inhibition of TAMRA-labelled WNK4 binding to recombinant rat C-terminal GST-fused SPAK (452 to 553 residues) expressed in Escherichia coli BL21 measured for 15 secs by FCS assay
How it was run: (§1)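 GST-fused rat SPAK CCT (residues 452–553) expressed in E. coli BL21 with IPTG induction for 16 h at 28°C, then glutathione-affinity purified. TAMRA-labelled WNK4 RFQV peptide (2.7 nM final) incubated with 0.5 µM GST–SPAK-CCT in PBS with 0.05% Tween 20 and 1% DMSO for 30 min at 25°C. An AFQV-mutant peptide served as negative control. Binding read by FCS with 15 s acquisition, five measurements per sample, and IC50 calculated from the data.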

[2] = target: STE20/SPS1-related proline-alanine-rich protein kinase (Rattus norvegicus) (UniProt O88506); experiment: Inhibition of TAMRA-labelled WNK4 binding to recombinant rat C-terminal GST-fused SPAK (452 to 553 residues) expressed in Escherichia coli BL21 at > 10^-5 M measured for 15 secs by FCS assay; how it was run: as §1
[3] = test system: Mus musculus; experiment: In-vivo inhibition of WNK signaling pathway in C57BL/6 mouse assessed as reduction in NKCC2 phosphorylation at 5 to 20 mg/kg, ip after 90 mins by immunoblotting analysis; assay type: functional, organism-based
How it was run: (§2)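 Male-unspecified C57BL/6 mice, 10 weeks old, given a single ip injection of 5, 10 or 20 mg/kg in 100 µL DMSO, with DMSO-alone controls. Kidneys taken 90 min later and homogenized in ice-cold 1% Triton X-100 buffer. Nuclear fraction removed, lysate denatured at 60°C for 20 min, and protein measured by Bradford. Total and phospho forms of SPAK, NCC (pSer71), NKCC1 (pThr206) and NKCC2 detected by quantitative immunoblotting.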

[4] = test system: HEK-293T; experiment: Cytotoxicity against HEK293T cells at 100 uM after 40 hrs by CCK8 assay; assay type: cell-based; conditions: human
[5] = test system: Mus musculus; experiment: In-vivo inhibition of WNK signaling pathway in C57BL/6 mouse assessed as reduction in NKCC1 phosphorylation at 5 to 20 mg/kg, ip after 90 mins by immunoblotting analysis; assay type: functional, organism-based; how it was run: as §2
[6] = test system: Mus musculus; experiment: In-vivo inhibition of WNK signaling pathway in ip dosed C57BL/6 mouse assessed as reduction in phosphorylated NCC level after 90 mins by immunoblotting analysis; assay type: functional, organism-based; how it was run: as §2
[7] = test system: HEK-293T; experiment: Cytotoxicity against HEK293T cells after 40 hrs by CCK8 assay; assay type: cell-based; conditions: Homo sapiens

Structure (SMILES): CCOc1ccc2nc3cc(NCc4ccccc4)ccc3c(N)c2c1
- IC50 [1]: 35.6 µM

Structure (SMILES): CCOc1ccc2nc3cc(NC(=O)c4ccc(C(=O)OC)cc4)ccc3c(N)c2c1
- inhibition [2]: inactive

Structure (SMILES): CCOc1ccc2nc3cc(NC(=O)c4ccc(C#N)cc4)ccc3c(Oc3ccccc3)c2c1
- inhibition [2]: inactive

Structure (SMILES): CCOc1ccc2nc3cc(NC(=O)c4ccc([N+](=O)[O-])cc4)ccc3c(N)c2c1
- IC50 [1]: 20.9 µM

Structure (SMILES): CCOc1ccc2nc3cc(NC(=O)c4cccc([N+](=O)[O-])c4)ccc3c(N)c2c1
- IC50 [1]: 3.9 µM

Structure (SMILES): CCOc1ccc2nc3cc(NC(=O)c4cccc(C#N)c4)ccc3c(N)c2c1
- IC50 [1]: 2.6 µM

Structure (SMILES): COc1ccc2nc3cc(NC(=O)Nc4ccc(C#N)cc4)ccc3c(N)c2c1
- inhibition [3]: Active
- Activity [4]: Non-Toxic
- IC50 [1]: 4.8 µM
- inhibition [5]: Active
- inhibition [6]: Dose-dependent effect

Structure (SMILES): CCOc1ccc2nc3cc(NC(=O)c4ccc(F)cc4)ccc3c(N)c2c1
- IC50 [1]: 36.9 µM

Structure (SMILES): CCOc1ccc2nc3cc(NCc4ccc(OC)cc4OC)ccc3c(N)c2c1
- IC50 [1]: 21.1 µM

Structure (SMILES): CCOc1ccc2nc3cc(NC(=O)c4ccc(C#N)cc4)ccc3cc2c1
- inhibition [2]: inactive

Structure (SMILES): CCOc1ccc2nc3cc(NC(=O)c4cc(C(F)(F)F)cc(C(F)(F)F)c4)ccc3c(N)c2c1
- IC50 [1]: > 100 µM

Structure (SMILES): CCOc1ccc2nc3cc(NCc4cccs4)ccc3c(N)c2c1
- IC50 [1]: 53.5 µM

Structure (SMILES): CCOc1ccc2nc3cc(NC(=O)c4ccc(Cl)cc4)ccc3c(N)c2c1
- IC50 [1]: 49 µM

Structure (SMILES): CCOc1ccc2nc3cc(NC(=O)c4ccc(C#N)cc4)ccc3c(N)c2c1
- inhibition [3]: Active
- IC50 [1]: 6.9 µM
- inhibition [5]: Active
- inhibition [6]: Dose-dependent effect
- IC50 [7]: 25 µM

Structure (SMILES): CCOc1ccc2nc3cc(NC(=O)c4ccccc4)ccc3c(N)c2c1
- IC50 [1]: 28.2 µM

Structure (SMILES): CCOc1ccc2nc3cc(NC(=O)c4ccco4)ccc3c(N)c2c1
- IC50 [1]: 8.2 µM

Structure (SMILES): CCOc1ccc2nc3cc(NCc4ccco4)ccc3c(N)c2c1
- IC50 [1]: 15.4 µM
- IC50 [7]: 4.2 µM

Structure (SMILES): N#Cc1ccc(NC(=O)Nc2ccc3c(N)c4cc(O)ccc4nc3c2)cc1
- IC50 [1]: 2.6 µM

Structure (SMILES): CCOc1ccc2nc3cc(NC(C)=O)ccc3c(N)c2c1
- inhibition [2]: inactive

Structure (SMILES): CCOc1ccc2nc3cc(NC(=O)c4ccc5ccccc5c4)ccc3c(N)c2c1
- IC50 [1]: 7.6 µM
